# The list is not random: actives were taken first. Their share in the collection is about 1%.
# Tn6 DDE FP – inhibitors of Tn6 peptide binding to fibrin DD(E), primary screen, biochemical, fluorescence polarization, human fibrin, Tn6 probe; AID 720509, 2013; Fibrinogen beta chain (Homo sapiens), P02675; 370,000 compounds, 0.21% hits; Fibrin DD(E) TRITC-Tn6 fluorescence polarization displacement; inhibition, % at 8.3 µM;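 active means inhibition above a per-campaign cutoff: mean of compounds within control limits plus 3 SD, cut at about 15% in these data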
# Target sequence (P02675 whole entry, looked up): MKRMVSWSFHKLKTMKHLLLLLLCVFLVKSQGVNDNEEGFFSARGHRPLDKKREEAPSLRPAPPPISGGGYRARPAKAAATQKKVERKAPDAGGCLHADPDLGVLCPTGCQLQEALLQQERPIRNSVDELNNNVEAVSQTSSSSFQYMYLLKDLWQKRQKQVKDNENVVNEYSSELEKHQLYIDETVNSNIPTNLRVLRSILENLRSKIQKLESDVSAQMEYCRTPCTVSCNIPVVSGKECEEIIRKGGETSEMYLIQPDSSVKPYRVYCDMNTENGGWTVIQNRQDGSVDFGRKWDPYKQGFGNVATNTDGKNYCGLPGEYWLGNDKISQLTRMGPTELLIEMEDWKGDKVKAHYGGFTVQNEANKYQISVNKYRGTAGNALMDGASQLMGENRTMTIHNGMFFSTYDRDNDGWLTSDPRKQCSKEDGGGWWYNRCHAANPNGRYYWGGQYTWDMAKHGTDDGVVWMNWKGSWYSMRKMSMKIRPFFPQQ
# Tn7 DDE FP – inhibitors of Tn7 peptide binding to fibrin DD(E), primary screen, biochemical, fluorescence polarization, human fibrin, Tn7 probe | Fibrinogen beta chain (Homo sapiens), P02675 | FP displacement of FITC-Tn7 peptide from fibrin DD(E); 0% = median of compound wells per plate | inhibition, % at 8.3 µM | 370,000 compounds, 0.13% hits | AID 720508, 2013;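 active means inhibition above the mean of compounds falling within the control limits plus 3 SD of them, cut at about 14% in these data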
#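 Also added: labelled Tn7 tracer, 0.1 µM; Assay system: human fibrin DD(E) protein; Amount: 2 µM fibrin DD(E); Schedule: 10 min compound pre-incubation, 3 h probe incubation at room temperature; Repeats: one replicate per compound; Read-out basis: percent inhibition; Measured by: fluorescence polarization of the labelled Tn7 tracer.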
# Neddylation inh – inhibitors of cullin neddylation, primary screen, biochemical, TR-FRET, uHTS, NAE and Ubc12; NEDD8-conjugating enzyme Ubc12 (Homo sapiens) + NEDD8-activating enzyme E1 regulatory …; inhibition, % at 25 µM; 360,000 compounds, 0.58% hits; in the data active means inhibition above about 36%
# PKA-R2B act – activators of PKA-R2B holoenzyme, primary screen, biochemical, fluorescence polarization, Cy5-IP20, human | activation, % at 11.4 µM | AID 504700, 2011 | 340,000 compounds, 0.079% hits | cAMP-dependent protein kinase catalytic subunit beta (Homo sapiens) + cAMP-dependent … | PKA-R2B holoenzyme dissociation; R2B truncated from residue 108, S112A mutant; 0% DMSO only, 100% 113 µM cGMP;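 active means activation above a cutoff set at the mean over all compounds plus 3 SD, cut at about 18% in these data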;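 further: higher means more holoenzyme dissociation and a rise in polarization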
# PKA-R1A act – activators of PKA-R1A holoenzyme, primary screen, biochemical, fluorescence polarization, Cy5-IP20, bovine R1A, mouse PKAc; cAMP-dependent protein kinase type I-alpha regulatory subunit (Bos taurus) + …; PKA-R1A dissociation; scaled: DMSO 0%, 113 µM cGMP 100%; activation, % at 11.4 µM; 340,000 compounds, 0.083% hits; AID 504707, 2011;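 active means percent activation above the mean of all tested compounds plus 3 SD, cut at about 19% in these data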;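 further: higher means more PKAc released from R1A so a rise in polarization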
# R2B FP artifact – fluorescence polarization artefacts, biochemical, artefact control for PKA-R2B activator project; shares compounds with PKA-R2B act; FP artifact counterscreen; activation, % at 11.4 µM; 270 compounds, 6% hits; in the data active means activation above about 20%;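 further: Cy5 labelled IP20 peptide probe with compound but no PKA protein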
# PKA-R2B act conf – activators of PKA-R2B holoenzyme, confirmation, biochemical, fluorescence polarization, human. shares compounds with PKA-R2B act. PKA-R2B complex, activation. activation, % at 11.4 µM. 270 compounds, 9% hits. AID 504797, 2011; in the data active means activation above about 19%
# A number is an active result; - = inactive; . = no result given.
SMILES,Tn6 DDE FP,Tn7 DDE FP,Neddylation inh,PKA-R2B act,PKA-R1A act,R2B FP artifact,PKA-R2B act conf
CC(=O)N(C)c1cccc(-c2ccc3nnc(C)n3n2)c1,-,-,53,-,-,.,.
COc1ccc(N2CCN(C(=O)c3ccc(OCc4c(C)noc4C)c(OC)c3)CC2)cc1,-,-,-,20,-,-,-
OC[C@@H]1CN(Cc2ccco2)C[C@H](n2cnc3c(Nc4ccccc4)ncnc32)O1,-,-,43,.,.,.,.
COc1cccc(Nc2nc3ccccc3nc2NS(=O)(=O)c2ccc(NC(C)=O)cc2)c1,.,.,50.9,-,-,.,.
O=S1(=O)Nc2c(ccc3cccnc23)-c2ccccc21,.,.,52,-,-,.,.
OC1CCCN(c2c3c(nc4cc(-c5cccc(Cl)c5)nn24)CCC3)C1 (stereo unspecified),-,-,.,-,-,.,.
Cc1cc(C(=O)NNc2cc(Cl)ccc2Cl)no1,-,-,-,-,-,.,.
COc1ccc(/C=N/NC(=O)c2[nH]c3ccc(Cl)cc3c2-c2ccccc2)c(C(=O)O)c1OC,-,-,41.7,-,-,.,.
COCCN1C=C2C(=O)C(C)(OC(=O)CCC(=O)OC)C(=O)C=C2C=C1C1CC1 (stereo unspecified),.,.,-,20,-,-,-
CC(C)Cn1nc(NC(=O)c2ccco2)c2cc3ccccc3nc21,-,-,46,-,-,.,.
COc1ccc(CN2CCN(c3nc4ccccc4s3)CC2)cc1,-,-,-,-,-,.,.
COc1ccc(C(CNC(=O)c2oc3ccc(OC)cc3c2C)N2CCCC2)cc1 (stereo unspecified),-,-,50.3,-,-,.,.
COc1ccc(S(=O)(=O)Nc2ccc(NC(C)=O)cc2)cc1Br,-,-,-,22,-,-,-
CCOc1c(Br)cc(/C=C(\C#N)C(=O)NC2CC2)cc1OC,-,-,-,19,-,-,-
CCN(CC)c1ccc(/C=N/NC(=O)Nc2ccccc2)cc1,-,-,-,-,-,.,.
COc1ccc(NC(=O)CCCNS(=O)(=O)c2ccc3[nH]c(=O)oc3c2)cc1OC,-,-,.,.,.,.,.
Fc1ccc2[nH]c3c(NCc4ccccc4)ncnc3c2c1,-,-,52,-,-,.,.
CC(=O)c1ccc(OCC(=O)Nc2nnc(C3CC3)s2)cc1,-,-,-,20,-,-,-
O=C(O[C@H]1CC[C@@]23CCCN2C(=O)CCC[C@H]3C1)N1CCCC1,-,-,.,.,.,.,.
COc1ccc(CC(=O)NCCc2ccc(S(N)(=O)=O)cc2)cc1,-,-,-,-,-,.,.
CC(OC(=O)c1cccc(N(C)C)c1)C(=O)N1CCc2ccccc2C1 (stereo unspecified),-,-,.,-,-,.,.
Cc1ccc(N2C(=O)C3ON(c4ccccc4)C(c4ccncc4)C3C2=O)cc1 (stereo unspecified),-,-,-,20,-,-,-
Cc1cc(C)nc(NC(=S)N2CCN(c3ncc(C(F)(F)F)cc3Cl)CC2)c1,-,-,.,.,.,.,.
CC(=O)C1=C(C)N(Cc2ccc(F)cc2)C(=S)NC1c1ccc(Br)cc1 (stereo unspecified),-,-,.,.,.,.,.
CCOc1ccc2oc(C(=O)NCc3ccccc3CN3CCCC3)c(C)c2c1,-,-,51.6,-,-,.,.
Cc1cccc(NC(=O)c2c([N+](=O)[O-])cnn2C)c1,-,-,-,-,-,.,.
CCOc1c(CNCCNC(=O)c2nonc2N)cccc1OC,-,-,-,19,-,-,-

# Screening data from PubChem.
